Only some compounds are listed: those with a hit (about 2.8% of all), similar ones and a draw of the others.
SR-BI HDL uptake: mouse SR-BI HDL lipid transfer inhibition | ldlA[mSR-BI] CHO cells, DiI-HDL uptake fluorescence, 3 h | inhibition, % at 12.5 µM | 0.96% of 320,000 active | Q61009;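 active = mean replicate inhibition of at least 70% and a set share of replicates each scoring 70 or more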;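 also: 0% = median of neutral control wells and 100% = median of positive control wells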
SR-BI DiI-HDL act: activators of SR-BI mediated HDL lipid uptake. CHO ldlA[mSR-BI] cells, DiI-HDL uptake fluorescence, 3 h; 100 = double the neutral-control signal. activation, % at 12.5 µM. 0.096% of 320,000 active;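 active = mean replicate activation of at least 60% and every replicate at or above 60%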;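 also: 0% = median plate neutral-control signal and 100% = twice that signal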
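Test system: SR-BI-overexpressing, LDLR-lacking CHO cells; Also added: labelled HDL, 10 µg/mL; Measured by: bottom-read cell fluorescence after medium removal, ex 550/em 595 nm; Timing: 3 h uptake period with compound, 37 °C; Buffer or medium: F12, 0.5% BSA, 25 mM HEPES; Doses: single compound concentration, delivered by pin transfer.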
CAL PDZ FP-1: CAL PDZ (human) peptide binding inhibition; Q9HD26; purified CAL PDZ, TMR-peptide fluorescence polarization, 1 h; inhibition, % at 24.9 µM; 0.92% of 300,000 active; AID 602252;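 active = mean inhibition of at least 30% with at least half of replicates also reaching 30%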;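 also: 0% = DMSO neutral control and 100% = excess unlabeled competitor peptide PRC23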
dFosB activator: mouse delta FosB homodimer activation; 0.99% of 340,000 active; P13346; AID 493131; activation, % at 25 µM; purified delta FosB, TAMRA-CDK5 oligo fluorescence polarization; percent of positive-control signal above neutral wells;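 active = mean activation above about 17%, with every replicate also reaching it, limit read from the data, passing the limit was not always enough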
Target sequence (P13346 whole entry, looked up): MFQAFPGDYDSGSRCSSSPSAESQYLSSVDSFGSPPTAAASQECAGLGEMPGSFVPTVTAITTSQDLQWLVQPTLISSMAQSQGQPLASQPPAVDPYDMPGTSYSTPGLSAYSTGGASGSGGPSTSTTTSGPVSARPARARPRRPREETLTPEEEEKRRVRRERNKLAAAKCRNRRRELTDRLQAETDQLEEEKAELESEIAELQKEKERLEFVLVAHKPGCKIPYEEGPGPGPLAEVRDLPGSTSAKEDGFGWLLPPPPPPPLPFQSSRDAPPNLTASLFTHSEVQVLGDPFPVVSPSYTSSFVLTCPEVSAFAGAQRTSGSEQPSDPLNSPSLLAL
CAL PDZ FP-2: blocks peptide binding to human CAL PDZ domain | Q9HD26 | purified CAL PDZ, TMR-peptide fluorescence polarization, 1 h | inhibition, % at 20 µM | 0.02% of 330,000 active | AID 504414;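 active = highest replicate inhibition of at least 40%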;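 also: plate controls were DMSO neutral control wells for no effect and unlabeled competitor peptide control wells for full effect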
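material = purified tagged CAL PDZ domain construct (CerCALP) | compound dosing = 20 µM, one dose | times = 1 h at RT | measured by = fluorescence polarization from S- and P-plane intensities, G-factor corrected | read-out = inhibition from polarization loss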
* marks the source's active call; other numbers are inactive results; x = no result shown.

SMILES	SR-BI HDL uptake	SR-BI DiI-HDL act	CAL PDZ FP-1	dFosB activator	CAL PDZ FP-2
CCc1ccc(C2NC(=S)NC3=C2C(=O)N(c2ccccc2OC)C(c2ccc(CC)cc2)N3)cc1 (centres undefined)	5	-5	1	101*	-1
Cn1c(=O)c2c(nc(N3CCOCC3)n2C)n(C)c1=O	-49	49	-2	6	0
O=C(COC(=O)c1cc([N+](=O)[O-])ccc1N1CCOCC1)c1ccc(OC(F)F)cc1OC(F)F	76*	-76	7	-8	-2
CC1CC(C)CN(C(=O)CCn2c(=O)oc3ccccc32)C1 (centres undefined)	-13	13	45*	-3	14
CC(NC(=O)CCl)c1ccccc1Br (centres undefined)	x	x	-2	-2	-2
O=S(=O)(CC(O)CS(=O)(=O)c1ccc(Cl)cc1)c1ccccc1 (centres undefined)	-38	38	42*	4	0
Cc1nc2c3cc(Cl)ccc3n(CCN3CCOCC3)c2s1	52	-52	47*	-3	0
O=C(Nc1ccccc1C(=O)O)c1cccc(N2C(=O)c3ccccc3C2=O)c1	-25	25	51*	-4	-2
COc1ccc2nc(C)cc(Nc3ccc(C)cc3)c2c1	-8	8	8	8	-4
CCn1nc(C)c(/C=N/NC(=O)c2ccc3c(c2)c(C)c(C)n3Cc2ccccc2)c1C	79*	-79	3	-28	-3
O=C(C1=C[C@@H](c2ccc(Br)cc2)C[C@@H](OCc2ccc(CO)cc2)O1)N1CCN(Cc2ccccc2)CC1	-63	63*	1	-5	0
Nn1c(Cc2ccccc2)nnc1Cc1ccccc1	-18	18	54*	8	1
O=[N+]([O-])c1ccc(Cc2ccc([N+](=O)[O-])cc2)cc1	-3	3	-3	4	-1
Cc1cc(NC(=O)c2ccc(COc3ccccc3Cl)o2)no1	11	-11	-4	7	-1
O=C(Oc1cccc(/C=N/Nc2nc(N3CCOCC3)nc(N3CCOCC3)n2)c1)c1ccco1	-19	19	-4	-18	-2
CCOC(=O)c1c(C)n(-c2ccc(C)cc2)c2ccc(OCC(O)CNCC3CCCO3)cc12 (centres undefined)	17	-17	x	30*	-2
CSc1ccc(Cn2nnc(C(=O)Nc3ccc(C)c(C)c3)c2N)cc1	23	-23	x	-9	0
O=C(Nc1nc2ccc(Cl)cc2s1)c1ccco1	17	-17	-4	1	-4
CCCOc1cccc(C(=O)Nc2ccc3c(c2)OCCO3)c1	-4	4	-14	-8	-1
CCOCCCNC(=O)N[C@@H](C)C(=O)OC	-25	25	62*	8	x
COc1ccc(C2=NN(CN3C(=O)C(=O)c4ccccc43)C(c3cccc([N+](=O)[O-])c3)C2)cc1 (centres undefined)	11	-11	0	-14	-1
COc1ccccc1N1CCN(Cc2cc(=O)c(OCC(=O)NC(C)C)co2)CC1	-11	11	-3	-7	-1
CC1CCN(C(=O)CCc2nnc3ccc(NCCCN4CCCC4=O)nn23)CC1	-18	18	1	-9	0
CCN(CC)CCNC(=O)c1c(C)n(-c2ccccc2)c2cc(Br)c(OC)cc12	-17	17	-10	26*	-5
Cc1ccc(-c2cc3nc(-c4ccccc4)cc(N4CCC5(CC4)OCCO5)n3n2)cc1	42	-42	21	-6	0
SMILES	SR-BI HDL uptake	SR-BI DiI-HDL act	CAL PDZ FP-1	dFosB activator	CAL PDZ FP-2
CCc1nn(CC(=O)N(C)C2CCCCC2)c(=O)c2cc3cc(C)ccc3n12	23	-23	104*	-13	0
CC(C)(C)C1CCC(=NNc2nc3ccccc3[nH]2)CC1 (centres undefined)	3	-3	1	-5	-1
Cc1ccc(OCC(=O)N2CCN(c3nnc(-c4ccc(C)cc4)c4ccccc34)CC2)cc1	78*	-78	x	-8	-2
Cc1c(Cl)cccc1NC(=O)CCN1CCN(C)CC1	-4	4	x	-6	0
Cc1ccc(CNS(=O)(=O)c2ccc(C(F)(F)F)cc2)n1C	5	-5	58*	-5	1
CN1CCN(C(=O)/C(=C/c2cn(S(=O)(=O)N(C)C)c3ccccc23)NC(=O)c2ccccc2F)CC1	-1	1	54*	-12	-2
COc1ccc(-c2nnc3n2-c2ccccc2SC3)cc1OC	1	-1	-6	1	-1
COc1ccc(NC(=O)c2ccc(Cl)nc2)cc1S(=O)(=O)N1CCCCC1	75*	-75	-2	0	-2
Cn1c(=O)c2c(nc3sccn32)n(C)c1=O	-69	69*	-1	0	0
O=C(Nc1ccccc1N1CCOCC1)c1cccnc1	3	-3	85*	5	10
CCCN1C(=O)/C(=C\C=C2/C=CN(CC)c3ccccc32)SC1=S	146*	-146	-2	-7	0
CC(CCc1ccccn1)C(=O)C(C)CCc1ccccn1 (centres undefined)	-9	9	81*	-2	-1
COCCCn1c(SC(C)C(=O)NC2CC2)nc2ccccc2c1=O (centres undefined)	-16	16	7	-9	-2
CCOC(=O)c1cnc(SCC(=O)Nc2cc(OC)cc(OC)c2)nc1N	-1	1	-2	-1	-2
O=C(CCc1ccccc1)N[C@@H]1c2ccccc2CC[C@H]1OCc1ccccc1	21	-21	-2	1	-3
O=C(N/N=C/c1c[nH]c2ccccc12)c1cc(-c2ccc(-c3ccccc3)cc2)n[nH]1	94*	-94	-3	2	-2
NC(=O)c1cc(S(=O)(=O)N2CCCC2)ccc1OCCOc1ccccc1F	-5	5	44*	0	0
COCCn1nnnc1C(c1cccs1)N1CCN(c2ccccc2)CC1 (centres undefined)	83*	-83	-3	-10	-3
Cc1cccc(C(=O)c2c(N)sc3c2CCC(C)C3)c1 (centres undefined)	73*	-73	0	-2	1
